ChEMBL document CHEMBL1137854, “Substituted piperazines as novel dipeptidyl peptidase IV inhibitors” (Bioorg Med Chem Lett, 2004)

Legend:
Dipeptidyl peptidase 2 = Dipeptidyl peptidase 2 (Homo sapiens, UniProt Q9UHL4); test: Inhibitory concentration against quiescent cell proline peptidase
Dipeptidyl peptidase 4 = Dipeptidyl peptidase 4 (Homo sapiens, UniProt P27487); test: Inhibitory concentration against Dipeptidylpeptidase IV
[1] = Clearance in rat; type: ADME, organism-based; conditions: in vivo
In short: (§1)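 Male Sprague-Dawley rats given compound intravenously at 1 mg/kg and orally at 2 mg/kg; plasma drug concentrations measured by LC/MS/MS.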

[2] = Bioavailability in rat; type: ADME, organism-based; conditions: in vivo; in short: as §1

Chain of Dipeptidyl peptidase 4 (P27487 whole entry): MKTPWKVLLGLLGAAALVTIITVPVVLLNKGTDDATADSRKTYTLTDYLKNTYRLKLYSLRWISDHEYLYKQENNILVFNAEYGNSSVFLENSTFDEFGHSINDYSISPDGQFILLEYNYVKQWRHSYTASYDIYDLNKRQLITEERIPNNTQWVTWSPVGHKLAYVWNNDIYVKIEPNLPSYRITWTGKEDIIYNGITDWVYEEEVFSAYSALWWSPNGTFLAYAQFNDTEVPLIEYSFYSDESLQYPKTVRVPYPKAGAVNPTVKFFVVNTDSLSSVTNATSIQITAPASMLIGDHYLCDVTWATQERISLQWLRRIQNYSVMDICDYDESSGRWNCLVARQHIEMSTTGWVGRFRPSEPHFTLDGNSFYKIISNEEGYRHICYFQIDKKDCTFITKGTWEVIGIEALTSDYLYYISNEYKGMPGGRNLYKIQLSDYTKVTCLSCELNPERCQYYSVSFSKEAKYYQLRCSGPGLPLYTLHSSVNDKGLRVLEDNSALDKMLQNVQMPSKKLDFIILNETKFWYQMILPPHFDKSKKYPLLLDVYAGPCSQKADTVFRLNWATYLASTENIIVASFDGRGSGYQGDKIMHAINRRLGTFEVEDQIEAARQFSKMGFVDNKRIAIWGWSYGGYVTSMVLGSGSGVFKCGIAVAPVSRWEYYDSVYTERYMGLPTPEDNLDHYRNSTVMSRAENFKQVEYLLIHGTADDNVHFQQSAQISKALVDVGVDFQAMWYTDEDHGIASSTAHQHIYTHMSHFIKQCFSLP

Row | IC50 (Dipeptidyl peptidase 2) [nM] | IC50 (Dipeptidyl peptidase 4) [nM] | clearance [1] [mL/min/kg] | bioavailability [2] [%] | Compound
1 | 23000 | 610 |  |  | N[C@@H](CC(=O)N1CCNC[C@H]1c1ccc(F)cc1)Cc1ccccc1F
2 |  |  | 130 | < 1 | CS(=O)(=O)Nc1cccc(NC(=O)CN2CCN(C(=O)C[C@H](N)Cc3ccccc3F)[C@H](Cc3ccccc3)C2)c1
3 | > 100000 | 225 |  |  | CN1CCN(C(=O)C[C@H](N)Cc2ccccc2F)[C@H](Cc2ccccc2)C1
4 | 15000 | 405 |  |  | N[C@@H](CC(=O)N1CCN(Cc2ccccc2)C[C@H]1Cc1ccccc1)Cc1ccccc1F
5 | 15000 | 36000 |  |  | CS(=O)(=O)Nc1cccc(NC(=O)CN2CCN(C(=O)C[C@@H](N)Cc3ccc(F)c(F)c3)C(Cc3ccccc3)C2)c1 (some centres undefined)
6 | > 100000 | 155 |  |  | N[C@@H](CC(=O)N1CCNC[C@H]1Cc1cccnc1)Cc1ccccc1F
7 | > 100000 | 108 |  |  | N[C@@H](CC(=O)N1CCOC[C@H]1Cc1ccccc1)Cc1ccccc1F
8 | > 100000 | 1040 |  |  | N[C@@H](CC(=O)N1CCCC[C@H]1Cc1ccccc1)Cc1ccccc1F
9 | > 100000 | 1600 |  |  | C[C@@H]1CNCCN1C(=O)C[C@H](N)Cc1ccccc1F
10 | 50000 | 922 |  |  | CC(C)[C@@H]1CNCCN1C(=O)C[C@H](N)Cc1ccccc1F
11 | 19000 |  |  |  | CS(=O)(=O)Nc1cccc(NC(=O)CN2CCN(C(=O)C[C@@H](N)Cc3ccccc3)C(Cc3ccccc3)C2)c1 (some centres undefined)
12 | 65000 |  |  |  | N[C@@H](CC(=O)N1CCNC[C@H]1Cc1ccccc1)Cc1cc(F)ccc1F

The next lines start with the compound.

Row | Compound | IC50 (Dipeptidyl peptidase 2) [nM] | IC50 (Dipeptidyl peptidase 4) [nM] | clearance [1] [mL/min/kg] | bioavailability [2] [%]
13 | N[C@@H](CC(=O)N1CCNC[C@H]1Cc1ccccc1)Cc1ccccc1F | > 100000 | 139 |  | 
14 | CS(=O)(=O)Nc1cccc(NC(=O)CN2CCN(C(=O)C[C@H](N)Cc3ccccc3)C(Cc3ccccc3)C2)c1 (some centres undefined) | 7700 |  |  | 
15 | N[C@@H](CC(=O)N1CCNCC1)Cc1ccccc1F | > 100000 | 3700 |  | 
16 | N[C@@H](CC(=O)N1CCNC[C@H]1Cc1ccc(F)cc1)Cc1ccccc1F | > 100000 | 166 |  | 
17 | NC(=O)CN1CCN(C(=O)C[C@H](N)Cc2ccccc2F)[C@H](Cc2ccccc2)C1 | 66000 | 114 |  | 
18 | N[C@@H](CC(=O)N1CCNC[C@H]1Cc1cscn1)Cc1ccccc1F | > 100000 | 143 |  | 
19 | CS(=O)(=O)Nc1cccc(NC(=O)CN2CCN(C(=O)C[C@H](N)Cc3ccc(F)c(F)c3)C(Cc3ccccc3)C2)c1 (some centres undefined) | 450 | 44 |  | 
20 | CS(=O)(=O)Nc1cccc(NC(=O)CN2CCN(C(=O)C[C@H](N)Cc3ccc(F)c(F)c3)[C@@H](Cc3ccccc3)C2)c1 | 280 | 1100 |  | 
21 | CS(=O)(=O)Nc1cccc(NC(=O)CN2CCN(C(=O)C[C@H](N)Cc3ccc(F)c(F)c3)[C@H](Cc3ccccc3)C2)c1 | 640 | 30 |  | 
